The source of these data is PubChem BioAssay AID588558 (Sanford-Burnham Center for Chemical Genomics, 2011).

The test system of this experiment is CHO-XBP1 cytotoxicity, ATPlite luminescence, 24 h. Briefly: CHO-XBP1 cell viability loss – 24 h exposure, ATPlite luminescence, cytotoxicity control for UPR apoptotic arm activator project, SAR follow-up (AID 588558). The procedure, abridged: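 Material: CHO-XBP1 cells | Quantity: 1000 cells/well | Medium: F12 with 10% FBS | Incubation: 24 h compound exposure at 37 °C | Measured by: ATPLite 1-Step luminescence | Controls: Tunicamycin positive control, final concentration 10 µg/mL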

Molecules are shown by their SMILES. Activity calls are given as the source filed them.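 How the source made its calls: active means mean IC50 of 20 µM or lower in the 24 hour cytotoxicity test; inactive means the rest.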

As usually defined, the IC50 is the concentration that gives 50% inhibition. On to `O=C(Nc1ccc(S(=O)(=O)C2CCCCC2)cc1)c1ccc([N+](=O)[O-])o1`, for which the IC50 was 22100 nM (inactive). Take `O=C(Nc1nc2c(F)c(F)ccc2s1)c1ccccn1`: the IC50 was 1350 nM.

As for `O=C(Nc1ccc(S(=O)(=O)N2CCOCC2)cc1)c1ccc([N+](=O)[O-])o1`, the IC50 is 32300 nM (inactive). `O=C(Nc1ccc(S(=O)(=O)N2CCC3(CCCCC3)CC2)cc1)c1ccc([N+](=O)[O-])o1`: the IC50 is 9050 nM.

With `O=C(Nc1ccc(S(=O)(=O)N2CCNCC2)cc1)c1ccc([N+](=O)[O-])o1`, the IC50 is > 80000 nM (inactive). As for `CC1CN(S(=O)(=O)c2ccc(NC(=O)c3ccc([N+](=O)[O-])o3)cc2)CC(C)O1` (stereo not given), the IC50 was 34900 nM (inactive). Consider `O=C(Nc1nc2c(F)ccc(F)c2s1)c1ccccn1`, for which the IC50 is 1060 nM.

For the compound `O=C(Nc1nc2ccc(F)c(F)c2s1)c1ccccn1`, the IC50 was 1190 nM.

For the compound `O=C(Nc1ccc(S(=O)(=O)N2CCC(F)CC2)cc1)c1ccc([N+](=O)[O-])o1`, the IC50 is 24700 nM (inactive). With `O=C(Nc1ccc(S(=O)(=O)N2CCCCC2)cc1)c1ccc([N+](=O)[O-])o1`, the IC50 is > 80000 nM (inactive). Turning to `O=C(Nc1nc2cc(F)cc(F)c2s1)c1ccccn1`, the IC50 was 1050 nM.

As for `O=C(Nc1ccc(S(=O)(=O)N2CCC(Cl)CC2)cc1)c1ccc([N+](=O)[O-])o1`, the IC50 is > 80000 nM (inactive). `O=C(Nc1ccc(S(=O)(=O)C2CCOCC2)cc1)c1ccc([N+](=O)[O-])o1`: the IC50 was 37600 nM (inactive). With `O=C(Nc1ccc(S(=O)(=O)N2CCOCC2)cc1)c1ccc([N+](=O)[O-])s1`, the IC50 is > 80000 nM (inactive). As to `O=C(Nc1nc2c(F)cccc2s1)c1ccccn1`, the IC50 is 1420 nM. In the case of `O=C(Nc1nc2ccc(Cl)cc2s1)c1ccccn1`, the half-maximal inhibitory concentration (IC50) is 1360 nM. As for `O=C(Nc1nc2c(F)cc(F)cc2s1)c1ccccn1`, the half-inhibitory concentration (IC50) was 1590 nM. With `O=C(Nc1nc2cccc(F)c2s1)c1ccccn1`, the IC50 was 1760 nM. The figure for `O=C(Nc1nc2cc(F)ccc2s1)c1ccccn1` is 1260 nM; for `O=C(Nc1ccc(S(=O)(=O)c2ccccc2)cc1)c1ccc([N+](=O)[O-])o1` it is 18500 nM. In the case of `O=C(Nc1nc2ccc(C(F)(F)F)cc2s1)c1ccccn1`, the IC50 is 970 nM. In the case of `O=C(Nc1nc2ccc(F)cc2s1)c1ccccn1`, the IC50 is 1990 nM. Take `O=C(Nc1ccc(S(=O)(=O)N2CCCC2)cc1)c1ccc([N+](=O)[O-])o1`: the IC50 is 19200 nM.

Take `O=C(Nc1nc2cc(F)c(F)cc2s1)c1ccccn1`: the IC50 was 1810 nM. In the case of `O=C(Nc1ccc(S(=O)(=O)N2CCC(O)CC2)cc1)c1ccc([N+](=O)[O-])o1`, the IC50 is 27900 nM (inactive). The figure for `Cc1cc(C)c2nc(NC(=O)c3ccccn3)sc2c1` is 3750 nM. For `CC1(C)CCN(S(=O)(=O)c2ccc(NC(=O)c3ccc([N+](=O)[O-])o3)cc2)CC1`, the IC50 was 18000 nM. Regarding `CC1CCN(S(=O)(=O)c2ccc(NC(=O)c3ccc([N+](=O)[O-])o3)cc2)CC1`, the IC50 was 32200 nM (inactive).

For `CC(C)(C)C1CCN(S(=O)(=O)c2ccc(NC(=O)c3ccc([N+](=O)[O-])o3)cc2)CC1`, the IC50 is 2680 nM.

Take `O=C(Nc1nc2c(Cl)cc(Cl)cc2s1)c1ccccn1`: the IC50 was 8770 nM.
